Only some compounds are listed: those with a hit (about 1.3% of all), similar ones and a draw of the others.
NR2E3 ag-1: activates human NR2E3 receptor. CHO-S Gal4-NCOR/VP16-NR2E3 two-hybrid, luciferase. Q9Y5X4. 360,000 compounds, 0.35% hits. inhibition of corepressor binding, % at 3.98 µM. AID 602229;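 active = inhibition above the mean of all tested compounds plus 3 SD, cut at about 70% in these data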;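 note: 0% = DMSO with NR2E3 transfected cells and 100% = cells lacking NR2E3 construct; higher means lower luciferase signal from less NR2E3 corepressor binding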
Target sequence (Q9Y5X4 whole entry, looked up, the tested form may be a part): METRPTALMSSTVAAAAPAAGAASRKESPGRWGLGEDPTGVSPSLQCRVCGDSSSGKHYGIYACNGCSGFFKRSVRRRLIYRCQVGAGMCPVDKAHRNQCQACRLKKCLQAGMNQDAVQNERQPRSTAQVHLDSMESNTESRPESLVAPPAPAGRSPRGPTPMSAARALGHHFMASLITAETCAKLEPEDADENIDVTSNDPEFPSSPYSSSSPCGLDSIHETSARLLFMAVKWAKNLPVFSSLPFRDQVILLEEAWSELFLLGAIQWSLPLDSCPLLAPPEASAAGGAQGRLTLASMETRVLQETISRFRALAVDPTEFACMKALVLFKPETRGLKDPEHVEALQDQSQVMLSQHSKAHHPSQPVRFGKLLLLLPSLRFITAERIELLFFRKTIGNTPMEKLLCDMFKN
EP2 modulator: modulates human prostaglandin E2 receptor EP2 signaling; EP2-expressing cells, cAMP HTRF FRET, PGE2 co-stimulation; P43116; AID 940; 260,000 compounds, 0.83% hits; induction, % at 25 µM;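 active = compounds whose cAMP rise, as percent of the full-agonist control response, exceeds 60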;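 note: rat C6 glioma line stably carrying human EP2 under a CMV promoter; the protocol text gives 20 µM as final concentration; 100% = response of wells given 1 µM PGE2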
NR2E3 ag-2: NR2E3 (human) agonism | Q9Y5X4 | GST-NR2E3/biotin-RetCOR TR-FRET, 1536-well | inhibition of corepressor binding, % at 4.78 µM | 320,000 compounds, 0.12% hits;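 active = percent inhibition above the cutoff of mean plus 3 SD of all tested compounds, set per screening campaign, cut at about 20% in these data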;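 note: 0% = DMSO wells and 100% = biotin wells as full block of FRET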
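Format: 1536-well format; test system: GST-NR2E3 and biotin-RetCOR proteins; read-out basis: percent inhibition of TR-FRET ratio; timing: 5 h incubation at 4 °C; detection: time-resolved FRET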
JMJD2C inh: blocks human GASC-1 demethylase activity. Q9H3R0. GST-JMJD2C(1-420) H3K9me3 demethylation, DELFIA europium. inhibition, % at 2.35 µM. 330,000 compounds, 0.069% hits;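 active = more than half of a compound's replicate wells show inhibition beyond 50%, single wells judged on their own value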;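 note: signal counts dimethyl H3K9 product captured on neutravidin plate; 0% = median of DMSO wells and 100% = 0.3 times that DMSO median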
PGE2 EP2 inh: EP2 receptor (human) inhibition. P43116. C6 glioma cells expressing human EP2, cAMP TR-FRET; cells stimulated with saturating PGE2. inhibition, % at 25 µM. 260,000 compounds, 0.52% hits;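 active = percent inhibition above 40 after rounding to a whole number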;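 note: rat C6 glioma host cells with rolipram phosphodiesterase inhibitor present; the protocol text gives 20 µM as final concentration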
Furin inh: human furin inhibition; inhibition, % at 20 µM or 30 µM; purified furin, fluorogenic substrate cleavage; 220,000 compounds, 0.061% hits; P09958; in the data active = inhibition above about 25%
EP2 cAMP induct: EP2 receptor cAMP induction, counter-screens negative | shares compounds with EP2 modulator | C6 glioma EP2 cells, cAMP HTRF induction; plus low (about EC15) PGE2 agonist | calls only at 20 µM (by protocol) | 1,300 compounds, 47% hits;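 active = cAMP induction above 50% in the main assay while under 30% in all four parallel counter assays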;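 note: rat C6 glioma cells stably expressing human EP2 receptor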
* = called active by the depositor.

For CCCC(=O)Nc1nnc(SCC(=O)Nc2ccc(F)c(Cl)c2)s1 the results were EP2 modulator -52.1 and PGE2 EP2 inh 4.2.
CC(C)OC(=O)c1c(NC(=O)c2cccs2)sc2c1CCCC2 was read as NR2E3 ag-1 9.7, EP2 modulator 54.3, NR2E3 ag-2 5.4, JMJD2C inh -4.0, PGE2 EP2 inh 6.0, Furin inh -10.4 and EP2 cAMP induct active.
For Cc1ccc(S(=O)(=O)c2ccc(Oc3cccc(C)c3)cc2)cc1 the results were NR2E3 ag-1 19.3, EP2 modulator 77.7*, NR2E3 ag-2 -1.2, JMJD2C inh 0.1, PGE2 EP2 inh 7.7, Furin inh -10.2 and EP2 cAMP induct inactive.
`Cc1cc2c3c(c1)C1(SCC(=O)N1c1ccc(F)cc1)C(=O)N3C(C)(C)CC2C` (stereo unspecified) gave NR2E3 ag-1 2.1, EP2 modulator 66.5*, NR2E3 ag-2 4.9, JMJD2C inh -4.7, PGE2 EP2 inh 2.5, Furin inh -15.4 and EP2 cAMP induct inactive.
For CC(NS(=O)(=O)c1ccc2c(c1)NC(=O)CO2)C(=O)N1CCCCC1 (stereo unspecified) the results were EP2 modulator -21.4 and PGE2 EP2 inh 6.1.
`CCOc1ccc2[nH]c(=O)c(CN(CCO)S(=O)(=O)c3ccc(F)cc3)cc2c1` gave EP2 modulator -51.1 and PGE2 EP2 inh 7.6.
`CCOC(=O)c1c(NC(=O)CN2C(=O)NC3(CCCCCC3)C2=O)sc(C)c1-c1ccc(C)cc1` gave NR2E3 ag-1 -9.3, EP2 modulator 68.3*, NR2E3 ag-2 0.8, JMJD2C inh -1.2, PGE2 EP2 inh 13.0, Furin inh -14.5 and EP2 cAMP induct active.
Screening CCOC(=O)c1c(NC(=O)CSc2nnc(N)s2)sc(C)c1-c1ccc(C)cc1 returned NR2E3 ag-1 -2.2, EP2 modulator 65.4*, NR2E3 ag-2 0.7, JMJD2C inh -4.1, PGE2 EP2 inh 7.1, Furin inh -15.9 and EP2 cAMP induct active.
Screening Cc1ccc(S(=O)(=O)Nc2ccc(NC(=O)Nc3cccc(C(F)(F)F)c3)cc2)cc1 returned NR2E3 ag-1 4.9, EP2 modulator 9.3, NR2E3 ag-2 -0.7, JMJD2C inh 1.8, PGE2 EP2 inh 5.3 and Furin inh -9.4.
For COc1ccc(NC(=O)N2C3CCCC2CC(NC(C)=O)C3)cc1 (stereo unspecified) the results were EP2 modulator -30.2 and PGE2 EP2 inh 8.4.
Screening COc1ccc(Br)cc1CSC(=N)N returned NR2E3 ag-1 -8.9, EP2 modulator 1.3, NR2E3 ag-2 -2.2, JMJD2C inh -9.8, PGE2 EP2 inh 4.9 and Furin inh -12.0.
Screening CC1Cc2ccccc2N1C(=O)CS(=O)(=O)c1ccccc1NC(=O)c1ccc(F)cc1 (stereo unspecified) returned EP2 modulator 12.6 and PGE2 EP2 inh 6.7.
For C=CCn1c(CCc2cc(C(C)(C)C)c(O)c(C(C)(C)C)c2)n[nH]c1=S the results were NR2E3 ag-1 -30.7, EP2 modulator 58.1, NR2E3 ag-2 2.4, JMJD2C inh -10.6, PGE2 EP2 inh 6.6, Furin inh -20.7 and EP2 cAMP induct inactive.
`CCN(CC)C(=O)c1cc(Cl)ccc1NC(=O)c1ccco1` gave NR2E3 ag-1 -12.4, EP2 modulator -22.9, NR2E3 ag-2 -2.6, JMJD2C inh -3.0, PGE2 EP2 inh 9.2 and Furin inh -16.1.
Cc1ccc2c(c1)C(=NC1CCCCC1)c1cc3ccccc3nc1-2 was read as NR2E3 ag-1 -139.4, EP2 modulator 36.9, NR2E3 ag-2 2.3, JMJD2C inh 2.7, PGE2 EP2 inh 7.8 and Furin inh 12.4.
For CCOP(=O)(OCC)c1nc(-c2ccc(F)cc2)oc1NCc1ccccc1 the results were NR2E3 ag-1 -3.7, EP2 modulator 72.4*, NR2E3 ag-2 14.0, JMJD2C inh -3.0, PGE2 EP2 inh 0.8, Furin inh -22.6 and EP2 cAMP induct active.
`CCOC(=O)C(C)Sc1ncc(OC)c(Sc2ccc(Cl)cc2)n1` (stereo unspecified) gave NR2E3 ag-1 17.1, EP2 modulator 67.7*, NR2E3 ag-2 3.4, JMJD2C inh -0.9, PGE2 EP2 inh 2.3, Furin inh -13.4 and EP2 cAMP induct active.
Screening O=C(CCn1nnc2ccccc21)Nc1ccc(F)cc1 returned EP2 modulator -13.8 and PGE2 EP2 inh 10.3.
`Cc1ccc(S(=O)(=O)c2c(C)nn(-c3ccccc3)c2OC(=O)c2ccco2)cc1` gave NR2E3 ag-1 -3.9, EP2 modulator 66.8*, NR2E3 ag-2 -1.9, JMJD2C inh 1.1, PGE2 EP2 inh 11.0, Furin inh -7.9 and EP2 cAMP induct inactive.
COc1ccc(OC)c(C2=Nn3c(nnc3-c3ccco3)SC2)c1 was read as NR2E3 ag-1 -0.1, EP2 modulator 74.3*, NR2E3 ag-2 -3.6, JMJD2C inh 0.7, PGE2 EP2 inh 1.5, Furin inh -9.2 and EP2 cAMP induct active.
`O=c1ccn(Cc2ccccc2)c2ccccc12` gave NR2E3 ag-1 -5.5, EP2 modulator -19.6, NR2E3 ag-2 3.0, JMJD2C inh 2.4, PGE2 EP2 inh 5.5 and Furin inh 1.6.
Screening CC(=O)CCc1oc2ccc(C)cc2c1-c1ccccc1 returned NR2E3 ag-1 -3.4, EP2 modulator 48.6, NR2E3 ag-2 2.5, JMJD2C inh 30.9, PGE2 EP2 inh 9.7 and Furin inh -6.4.
O=C(C1CCCCC1)N1CCC[C@H]1Cn1nc(-c2ccc3c(c2)OCCO3)ccc1=O was read as EP2 modulator -1.0 and PGE2 EP2 inh 5.4.
`CCOC(=O)CSc1ncnc2c1sc1nc(N3CCOCC3)c3c(c12)CCCC3` gave NR2E3 ag-1 14.7, EP2 modulator 75.5*, NR2E3 ag-2 2.9, JMJD2C inh 12.1, PGE2 EP2 inh 10.3, Furin inh -18.8 and EP2 cAMP induct active.
CCn1c(=O)c(C(=O)NCCCl)c(O)c2ccccc21 was read as EP2 modulator -7.5 and PGE2 EP2 inh 9.1.
O=C1ON=C(c2ccccc2)/C1=C\c1ccco1 was read as NR2E3 ag-1 2.7, EP2 modulator -57.5, NR2E3 ag-2 4.7, JMJD2C inh 2.7, PGE2 EP2 inh 12.4 and Furin inh -3.6.
Screening COc1ccc2c(c1)c(=O)c(Br)c(C)n2Cc1ccccc1 returned NR2E3 ag-1 -30.3, EP2 modulator 68.2*, NR2E3 ag-2 0.8, JMJD2C inh 8.6, PGE2 EP2 inh -0.8, Furin inh -18.8 and EP2 cAMP induct active.
For Cc1cc(C(=O)NCC(c2ccco2)N(C)C)no1 (stereo unspecified) the results were NR2E3 ag-1 -14.3, EP2 modulator 71.0*, NR2E3 ag-2 -1.9, JMJD2C inh 1.1, PGE2 EP2 inh 1.3, Furin inh -8.9 and EP2 cAMP induct inactive.

Compound activity: PubChem, several laboratories
